Test results: ChEMBL document CHEMBL4616665, “Synthesis and Identification of a Novel Lead Targeting Survivin Dimerization for Proteasome-Dependent Degradation” (J Med Chem, 2020)
Calls of active or inactive are those of the source. No cut-off for these calls is given here.

Tests used:
[1] = tested on: PC-3; experiment: Cytotoxicity against human PC3 cells assessed as reduction in cell viability by MTT assay; format: functional, cell-based
[2] = tested on: PC-3; experiment: Cytotoxicity against human PC3 cells assessed as reduction in cell viability measured after 72 hrs by methylene blue staining based assay; format: functional; conditions: PC-3, 72 h
Method in brief: (§1)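 Methylene blue survival assay. Prostate cancer cells in RPMI with 10% FBS were seeded at 2000–3500 cells/well and exposed to a concentration series for 72 h. Cells were then methanol-fixed, stained with 1% methylene blue in 10 mM borate for 1 h, washed, and the dye dissolved in ethanol/0.1 M HCl (1:1). OD650nm was read. IC50 came from fitted dose–response curves; three independent experiments.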

[3] = biological target: Baculoviral IAP repeat-containing protein 5 (Homo sapiens) (UniProt O15392); experiment: Inhibition of survivin homodimerization in human C4-2 cells assessed as increase in survivin degradation by measuring survivin half life at 10 uM incubated up to 6 hrs in presence of cycloheximide by Western blot analysis (reference value: 2.2 hrs); format: cell-based; conditions: LNCaP C4-2
Method in brief: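 C4-2 or PC-3 cells were pretreated with 10 μM cycloheximide for 1 h, then chased with or without 10 μM compound, or with DMSO, for 0–6 h. Remaining survivin was measured by Western blot with actin as loading control. Band densities were quantified from three independent experiments to derive half-life.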

[4] = tested on: LNCaP C4-2; experiment: Down regulation of survivin expression in human C4-2 cells by Western blot analysis; format: functional, cell-based
[5] = tested on: LNCaP C4-2; experiment: Induction of apoptosis in human C4-2 cells at 3 uM measured after 48 hrs by Annexin V-FITC/propidium iodide staining based flow cytometry relative to control; format: functional
Method in brief: (§2)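 C4-2 or PC-3 cells were treated with 3 μM compound or DMSO for 48 h, harvested, washed, and stained with annexin V-FITC and propidium iodide. Apoptosis was analysed by flow cytometry with excitation at 488 […]; three independent experiments.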

[6] = biological target: Baculoviral IAP repeat-containing protein 5 (Homo sapiens) (UniProt O15392); experiment: In vivo inhibition of survivin in NSG mouse xenografted in human PC3 cells assessed as reduction in survivin expression at 100 mg/kg, po administered via gavage every other day for 10 times and measured post last dose by Western blot analysis; format: functional, organism-based; conditions: PC-3
Method in brief: (§3)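 PC-3 cells (3 × 10^6, in media) implanted in hind flanks of 6-week-old male NSG mice. Once tumors reached ~100 mm3, mice were randomized into two groups of 5. Vehicle (90% corn oil/10% DMSO) or 100 mg/kg was given by oral gavage every other day for ten doses. Body weight and tumor size were measured every 2 days. At sacrifice, tumors were excised for survivin Western blot and staining, and major organs were wet-weighed.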

[7] = tested on: DU-145; experiment: Effect on basal SEAP reporter activity in human DU145 cells measured after 24 hrs by mammalian two hybrid assay; format: ADME, cell-based; conditions: du-145, 24 h
Method in brief: (§4)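 Mammalian two-hybrid assay in DU145 cells seeded at 1 × 10^5/well, cultured 24 h, then transfected with GAL4-DBD (pBIND) and VP16 (pACT) fusions plus pGSEAP reporter and a firefly luciferase plasmid. Survivin–survivin or p53–large T antigen pairs were used; vector served as control. Two days later, cells were treated for 24 h. SEAP was measured by chemiluminescence and normalized using luciferase for transfection efficiency.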

[8] = tested on: LNCaP C4-2; experiment: Cytotoxicity against human C4-2 cells assessed as reduction in cell viability measured after 72 hrs by methylene blue staining based assay; format: functional; conditions: LNCaP C4-2, 72 h; method in brief: as §1
[9] = Toxicity in NSG mouse xenografted in human PC3 cells assessed as effect on stomach weight at 100 mg/kg, po administered via gavage every other day for 10 times and measured post last dose; format: organism-based, PC-3; conditions: in vivo; method in brief: as §3
[10] = tested on: PC-3; experiment: Antitumor activity against human PC3 cells xenografted in NSG mouse assessed as reduction in tumor size at 100 mg/kg, po administered via gavage every other day for 10 times and measured post last dose; format: functional, organism-based; method in brief: as §3
[11] = biological target: Baculoviral IAP repeat-containing protein 5 (Homo sapiens) (UniProt O15392); experiment: In vivo inhibition of survivin in NSG mouse xenografted in human PC3 cells assessed as reduction in survivin expression at 100 mg/kg, po administered via gavage every other day for 10 times and measured post last dose by immunofluorescence analysis; format: functional, organism-based; conditions: PC-3; method in brief: as §3
[12] = tested on: PC-3; experiment: Induction of apoptosis in human PC3 cells at 3 uM measured after 48 hrs by Annexin V-FITC/propidium iodide staining based flow cytometry relative to control; format: functional; method in brief: as §2
[13] = tested on: PC-3; experiment: Induction of apoptosis in human PC3 cells assessed as increase in cleavage of caspase-3 by Western blot analysis; format: functional, cell-based
Method in brief: (§5)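 C4-2 or PC-3 cells were treated at a range of concentrations, and cleaved caspase 3 was measured by Western blot. Quantification was from three independent experiments.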

[14] = Toxicity in NSG mouse xenografted in human PC3 cells assessed as effect on liver weight at 100 mg/kg, po administered via gavage every other day for 10 times and measured post last dose; format: organism-based, PC-3; conditions: in vivo; method in brief: as §3
[15] = biological target: Baculoviral IAP repeat-containing protein 5 (Homo sapiens) (UniProt O15392); experiment: Inhibition of survivin homodimerization in human C4-2 cells assessed as increase in survivin degradation in presence of proteasome inhibitor MG132 by Western blot analysis; format: cell-based; conditions: LNCaP C4-2
Method in brief: (§6)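 Cells were pretreated for 1 h with proteasome inhibitor MG132 or bortezomib before compound treatment. Survivin was then assessed by Western blot with actin loading control, quantified from three independent experiments.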

[16] = Toxicity in NSG mouse xenografted in human PC3 cells assessed as effect on heart weight at 100 mg/kg, po administered via gavage every other day for 10 times and measured post last dose; format: organism-based, PC-3; conditions: in vivo; method in brief: as §3
[17] = tested on: LNCaP C4-2; experiment: Down regulation of CIAP1 expression in human C4-2 cells by Western blot analysis; format: functional, cell-based
[18] = tested on: PC-3; experiment: Down regulation of CIAP2 expression in human PC3 cells by Western blot analysis; format: functional, cell-based
[19] = tested on: PC-3; experiment: Antitumor activity against human PC3 cells xenografted in NSG mouse assessed as change in tumor color at 100 mg/kg, po administered via gavage every other day for 10 times and measured post last dose; format: functional, organism-based; method in brief: as §3
[20] = Solubility of the compound in corn oil; format: physicochemical
[21] = Toxicity in NSG mouse xenografted in human PC3 cells assessed as effect on lung weight at 100 mg/kg, po administered via gavage every other day for 10 times and measured post last dose; format: organism-based, PC-3; conditions: in vivo; method in brief: as §3
[22] = biological target: Baculoviral IAP repeat-containing protein 5 (Homo sapiens) (UniProt O15392); experiment: Inhibition of survivin homodimerization in human C4-2 cells assessed as increase in survivin degradation in presence of proteasome inhibitor bortezomib by Western blot analysis; format: cell-based; conditions: LNCaP C4-2; method in brief: as §6
[23] = tested on: PC-3; experiment: Down regulation of XIAP expression in human PC3 cells by Western blot analysis; format: functional, cell-based
[24] = tested on: LNCaP C4-2; experiment: Cytotoxicity against human C4-2 cells transfected with HA-tagged survivin assessed as reduction in cell viability measured after 72 hrs by methylene blue staining based assay; format: functional; conditions: LNCaP C4-2, 72 h
[25] = biological target: Baculoviral IAP repeat-containing protein 5 (Homo sapiens) (UniProt O15392); experiment: Inhibition of survivin homodimerization in human PC3 cells assessed as increase in survivin degradation by measuring survivin half life at 10 uM incubated up to 6 hrs in presence of cycloheximide by Western blot analysis (reference value: 2.3 hrs); conditions: PC-3
[26] = tested on: LNCaP C4-2; experiment: Down regulation of XIAP expression in human C4-2 cells by Western blot analysis; format: functional, cell-based
[27] = tested on: LNCaP C4-2; experiment: Down regulation of CIAP2 expression in human C4-2 cells by Western blot analysis; format: functional, cell-based
[28] = tested on: LNCaP C4-2; experiment: Induction of apoptosis in human C4-2 cells assessed as increase in cleavage of caspase-3 by Western blot analysis; format: functional, cell-based; method in brief: as §5
[29] = tested on: LNCaP C4-2; experiment: Cytotoxicity against human C4-2 cells transfected with pcDNA3.1 assessed as reduction in cell viability measured after 72 hrs by methylene blue staining based assay; format: functional; conditions: LNCaP C4-2, 72 h; method in brief: as §1
[30] = organism: Homo sapiens; experiment: Inhibition of p53-large T antigen (unknown origin) dimerization assessed as reduction in SEAP reporter expression measured after 24 hrs by mammalian two hybrid assay; method in brief: as §4
[31] = tested on: PC-3; experiment: Down regulation of CIAP1 expression in human PC3 cells by Western blot analysis; format: functional, cell-based
[32] = Toxicity in NSG mouse xenografted in human PC3 cells assessed as effect on kidney weight at 100 mg/kg, po administered via gavage every other day for 10 times and measured post last dose; format: organism-based, PC-3; conditions: in vivo; method in brief: as §3
[33] = tested on: PC-3; experiment: Down regulation of survivin expression in human PC3 cells by Western blot analysis; format: functional, cell-based
[34] = Toxicity in NSG mouse xenografted in human PC3 cells assessed as effect on body weight at 100 mg/kg, po administered via gavage every other day for 10 times and measured every 2 days during compound dosing; format: organism-based, PC-3; conditions: in vivo, 48 h; method in brief: as §3
[35] = tested on: PC-3; experiment: Antitumor activity against human PC3 cells xenografted in NSG mouse assessed as suppression of tumor growth at 100 mg/kg, po administered via gavage every other day for 10 times and measured every 2 days during compound dosing; format: functional, organism-based; method in brief: as §3

Baculoviral IAP repeat-containing protein 5 (Homo sapiens), sequence (O15392 whole entry): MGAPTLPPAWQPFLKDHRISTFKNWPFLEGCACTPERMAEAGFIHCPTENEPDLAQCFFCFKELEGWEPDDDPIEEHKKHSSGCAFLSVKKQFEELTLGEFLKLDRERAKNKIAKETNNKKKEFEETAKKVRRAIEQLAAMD

## O=C1N=c2ccc(Nc3nc4nonc4nc3N/N=C/c3ccccc3OCc3ccc(Cl)cc3Cl)cc2=N1
[1]
  IC50: 60.3 µM

## Fc1ccc(Nc2nc3ccccc3nc2Nc2ccc(F)cc2)cc1
[2]
  IC50: 4.8 µM
[3]
  T1/2: 50 min
[4]
  Activity: Active
[5]
  Activity: 48%
[6]
  inhibition: Active
[7]
  Activity: Non-Toxic
[8]
  IC50: 3.1 µM
[9]
  Activity: Non-Toxic
[10]
  Activity: Active
[11]
  inhibition: Active
[12]
  Activity: 39%
[13]
  Activity: Dose-dependent effect
[14]
  Activity: Non-Toxic
[15]
  inhibition: inactive
[16]
  Activity: Non-Toxic
[17]
  Activity: inactive
[18]
  Activity: inactive
[19]
  Activity: Active
[20]
  solubility: Soluble
[21]
  Activity: Non-Toxic
[22]
  inhibition: inactive
[23]
  Activity: inactive
[24]
  IC50: 7 µM
[25]
  T1/2: 25 min
[26]
  Activity: inactive
[27]
  Activity: inactive
[28]
  Activity: Dose-dependent effect
[29]
  IC50: 2000 nM
[30]
  inhibition: inactive
[31]
  Activity: inactive
[32]
  Activity: Non-Toxic
[33]
  Activity: Active
[34]
  Activity: Non-Toxic
[35]
  Activity: Active

## Cc1cccc(Nc2nc3nonc3nc2N/N=C/c2cc3c(cc2[N+](=O)[O-])OCO3)c1C
[1]
  IC50: 2.6 µM

## Cc1ccc(-c2ccc(/C=N/Nc3nc4nonc4nc3Nc3ccc(Br)cc3)o2)cc1Cl
[1]
  IC50: 3.3 µM

## O=C(Nc1nc2ccccc2nc1Nc1ccc(F)cc1)c1ccccc1
[2]
  IC50: 19.7 µM
[8]
  IC50: 12.7 µM

## CC(C)(C)c1ccc(Nc2nc3ccccc3nc2Nc2ccc(C(C)(C)C)cc2)cc1
[2]
  IC50: 18.2 µM
[8]
  IC50: 18.6 µM

## Cc1cccc(Nc2nc3ccccc3nc2Nc2cccc(C)c2C)c1C
[2]
  IC50: 24.8 µM
[8]
  IC50: 17.6 µM

## Cc1cccc(Nc2nc3nonc3nc2N/N=C/c2ccc(-c3cccc(C(=O)O)c3)o2)c1C
[2]
  IC50: 8.1 µM
[8]
  IC50: 9.1 µM

## CCOC(=O)c1ccc(Nc2nc3nonc3nc2N/N=C/c2c[nH]nc2-c2ccccc2)cc1
[1]
  IC50: 3.5 µM

## Cc1cccc(Nc2nc3nonc3nc2N/N=C/c2ccc(-c3ccc(Cl)c([N+](=O)[O-])c3)o2)c1C
[1]
  IC50: 7.2 µM

## O=C(Nc1nc2ccccc2nc1Nc1ccc(F)cc1)c1ccc2c(c1)OCO2
[2]
  IC50: 20.7 µM
[8]
  IC50: 14.3 µM
